Data as given in ChEMBL document CHEMBL4052793, “Synthesis and Biological Evaluation of Paclitaxel and Camptothecin Prodrugs on the Basis of 2-Nitroimidazole” (ACS Med Chem Lett, 2017).
pIC50: −log10 of the molar value.

Experiments:
[1] = Drug level in Pd/C using 1 mg 3C-SN38 assessed as compound formation in presence of H2 after 2 hrs by LC/MS method
How it was run: (§1)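 Chemical reduction over Pd/C under H2 in THF at 37 °C. Products were analysed to follow release of the parent drug.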

NCI-H460 [2] = test: Cytotoxicity against human NCI-H460 cells assessed as growth reduction under hypoxic condition after 72 hrs by MTT assay; type: functional, cell-based; details: NCI-H460, 72 h
How it was run: (§2)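 H460 lung and HT29 colon carcinoma cells exposed to a range of compound concentrations for 72 h, either in air (normoxic) or under hypoxia (94% N2, 5% CO2, 1% O2). Viability/proliferation read by MTT; IC50 for proliferation inhibition.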

HT-29 [3] = test: Cytotoxicity against human HT-29 cells assessed as growth reduction under normoxic condition after 72 hrs by MTT assay; type: functional, cell-based; details: HT-29, 72 h; how it was run: as §2
HT-29 [4] = test: Cytotoxicity against human HT-29 cells assessed as growth reduction under hypoxic condition after 72 hrs by MTT assay; type: functional, cell-based; details: HT-29, 72 h; how it was run: as §2
[5] = Selectivity ratio, IC50 for human H460 cells under normoxic condition to IC50 for human H460 cells under hypoxic condition; type: functional
HT-29 [6] = test: Selectivity ratio, IC50 for human HT-29 cells under normoxic condition to IC50 for human HT29 cells under hypoxic condition; type: functional
[7] = Half life in ABS buffer at 10 uM at pH 5.0 by HPLC method; type: physicochemical
[8] = Half life in PBS buffer at 10 uM at pH 6.5 by HPLC method; type: physicochemical
[9] = Half life in PBS buffer at 10 uM at pH 7.4 by HPLC method; type: physicochemical
[10] = Drug degradation in human plasma assessed as compound half life at 10 uM by HPLC method; type: ADME, cell-free
How it was run: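 Incubated in human plasma in vitro; remaining prodrug followed by HPLC over time and half-life derived.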

[11] = Prodrug conversion assessed as Escherichia coli nitroreductase mediated SN38 reduction by measuring half life at 10 uM in presence of NADPH by HPLC method; type: ADME; details: isolated protein
How it was run: (§3)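 Prodrugs at 10 μM (1% DMSO) in PBS pH 7.4 incubated at 37 °C with E. coli nitroreductase (50 μg/mL) and NADPH (1 μmol/mL) for up to 1 h. Prodrug loss and active drug release tracked by HPLC.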

NCI-H460 [12] = test: Cytotoxicity against human NCI-H460 cells assessed as growth reduction under normoxic condition after 72 hrs by MTT assay; type: functional, cell-based; details: NCI-H460, 72 h; how it was run: as §2
Mus musculus = organism: Mus musculus; test: Drug degradation in mouse plasma assessed as compound half life at 10 uM by HPLC method
[13] = Prodrug conversion in Pd/C assessed as PTX formation at 1 mg after 2 hrs in presence of H2 by LC/MS method; how it was run: as §1
[14] = Prodrug conversion in Pd/C assessed as 2-aminoimidazole intermediate of 3C-PTX formation at 1 mg after 2 hrs in presence of H2 by LC/MS method; how it was run: as §1
[15] = Prodrug conversion in Pd/C assessed as SN38 formation at 1 mg after 2 hrs in presence of H2 by LC/MS method; how it was run: as §1
[16] = Prodrug conversion in Pd/C assessed as 2-aminoimidazole intermediate of 3C-SN38 formation at 1 mg after 2 hrs in presence of H2 by LC/MS method; how it was run: as §1
[17] = Prodrug conversion in Pd/C assessed as 2-aminoimidazole intermediate of 2C-PTX formation at 1 mg after 2 hrs in presence of H2 by LC/MS method; how it was run: as §1
[18] = Prodrug conversion assessed as Escherichia coli nitroreductase mediated 2-aminoimidazole intermediate of 2C-PTX formation at 10 uM after 1 hr in presence of NADPH by HPLC method; type: ADME; details: isolated protein; how it was run: as §3
[19] = Drug level in Pd/C treated with 3C-PTX at 1 mg in presence of H2 after 2 hrs by LC/MS method; how it was run: as §1
[20] = Drug level in Pd/C treated with 2C-PTX at 1 mg in presence of H2 after 2 hrs by LC/MS method; how it was run: as §1

Row | Structure (SMILES) | pIC50 (NCI-H460 [2]) | pIC50 (HT-29 [3]) | pIC50 (HT-29 [4]) | Ratio IC50 [5] | Ratio IC50 (HT-29 [6]) | half-life at 10 µM [7] [h] | half-life at 10 µM [8] [h] | half-life at 10 µM [9] [h] | half-life at 10 µM [10] [h] | t1/2 [11] | pIC50 (NCI-H460 [12]) | half-life at 10 µM (Mus musculus) [h] | Drug metabolism [13] | also measured
1 | CCc1c2c(nc3ccc(O)cc13)-c1cc3c(c(=O)n1C2)COC(=O)[C@]3(O)CC [7-ETHYL-10-HYDROXYCAMPTOTHECIN] | 7.33 | 7.02 | 6.92 | 1.06 | 0.82 |  |  |  |  |  |  |  |  | Drug metabolism [1]: Metabolite detected
2 | CCc1c2c(nc3ccc(O)cc13)-c1cc3c(c(=O)n1C2)COC(=O)[C@@]3(CC)OC(=O)OCCn1ccnc1[N+](=O)[O-] | 7.20 | < 5.00 | 5.02 | 1.44 | >1.05 | > 48 | 41 | > 48 | 6 | 0.5 h | 7.04 | 0.783 |  | 
3 | CC(=O)O[C@H]1C(=O)[C@@]2(C)[C@H]([C@H](OC(=O)c3ccccc3)[C@]3(O)C[C@H](OC(=O)[C@H](OC(=O)OCCCn4ccnc4[N+](=O)[O-])[C@@H](NC(=O)c4ccccc4)c4ccccc4)C(C)=C1C3(C)C)[C@]1(OC(C)=O)CO[C@@H]1C[C@@H]2O | 7.74 | 6.54 | 6.80 | 1.17 | 1.82 | > 48 | 24 | 36 | 6 | <= 10 min | 7.68 | 0.917 | Metabolite detected | Drug metabolism [14]: Metabolite detected
4 | CCc1c2c(nc3ccc(O)cc13)-c1cc3c(c(=O)n1C2)COC(=O)[C@@]3(CC)OC(=O)OCCCn1ccnc1[N+](=O)[O-] | 7.00 | < 5.00 | 5.22 | 2.03 | >1.67 | 40 | > 48 | > 48 | 2 | <= 10 min | 6.70 | 0.617 |  | Drug metabolism [15]: Metabolite detected; Drug metabolism [16]: Metabolite detected
5 | CC(=O)O[C@H]1C(=O)[C@@]2(C)[C@H]([C@H](OC(=O)c3ccccc3)[C@]3(O)C[C@H](OC(=O)[C@H](OC(=O)OCCn4ccnc4[N+](=O)[O-])[C@@H](NC(=O)c4ccccc4)c4ccccc4)C(C)=C1C3(C)C)[C@]1(OC(C)=O)CO[C@@H]1C[C@@H]2O | 8.22 | 6.85 | 7.35 | 1.5 | 3.11 | 48 | 24 | 28 | 2 | <= 10 min | 8.05 | 0.333 | Metabolite detected | Drug metabolism [17]: Metabolite detected; Drug metabolism [18]: Metabolite_Notdetected
6 | CC(=O)O[C@H]1C(=O)[C@@]2(C)[C@H]([C@H](OC(=O)c3ccccc3)[C@]3(O)C[C@H](OC(=O)[C@H](O)[C@@H](NC(=O)c4ccccc4)c4ccccc4)C(C)=C1C3(C)C)[C@]1(OC(C)=O)CO[C@@H]1C[C@@H]2O [PACLITAXEL] |  | 7.85 | 7.82 |  |  |  |  |  |  |  |  |  |  | Drug metabolism [19]: Metabolite detected; Drug metabolism [20]: Metabolite detected
